{
  "source": "ChEMBL document CHEMBL5705897",
  "about": "“Characterization of WZ4003 and HTH-01-015 as selective inhibitors of the LKB1-tumour-suppressor-activated NUAK kinases” (Biochem J, 2014)",
  "key": {"MEF [1]": {"test_system": "MEF", "test": "Inhibition of NUAK1 in NUAK1+/+ MEF cells assessed as reduction in MYPT1 phosphorylation at Ser445 residues at 10 uM after 16 hrs by immunoblot analysis", "type": "cell-based", "conditions": "Mus musculus", "method_in_brief": "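U2OS cells or NUAK1+/+ MEFs treated with or without 10 μM inhibitor for 16 h, then 20 min in EDTA-PBS dissociation buffer with 10 μM inhibitor or DMSO; detached by tapping and 70 g 3 min spin, lysed immediately and immunoblotted for MYPT1 p-Ser445; three separate experiments.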"}, "[2]": {"molecular_target": "MAP/microtubule affinity-regulating kinase 3 (Homo sapiens) (UniProt P27448)", "sequence (P27448 whole entry, looked up, the tested form may be a part)": "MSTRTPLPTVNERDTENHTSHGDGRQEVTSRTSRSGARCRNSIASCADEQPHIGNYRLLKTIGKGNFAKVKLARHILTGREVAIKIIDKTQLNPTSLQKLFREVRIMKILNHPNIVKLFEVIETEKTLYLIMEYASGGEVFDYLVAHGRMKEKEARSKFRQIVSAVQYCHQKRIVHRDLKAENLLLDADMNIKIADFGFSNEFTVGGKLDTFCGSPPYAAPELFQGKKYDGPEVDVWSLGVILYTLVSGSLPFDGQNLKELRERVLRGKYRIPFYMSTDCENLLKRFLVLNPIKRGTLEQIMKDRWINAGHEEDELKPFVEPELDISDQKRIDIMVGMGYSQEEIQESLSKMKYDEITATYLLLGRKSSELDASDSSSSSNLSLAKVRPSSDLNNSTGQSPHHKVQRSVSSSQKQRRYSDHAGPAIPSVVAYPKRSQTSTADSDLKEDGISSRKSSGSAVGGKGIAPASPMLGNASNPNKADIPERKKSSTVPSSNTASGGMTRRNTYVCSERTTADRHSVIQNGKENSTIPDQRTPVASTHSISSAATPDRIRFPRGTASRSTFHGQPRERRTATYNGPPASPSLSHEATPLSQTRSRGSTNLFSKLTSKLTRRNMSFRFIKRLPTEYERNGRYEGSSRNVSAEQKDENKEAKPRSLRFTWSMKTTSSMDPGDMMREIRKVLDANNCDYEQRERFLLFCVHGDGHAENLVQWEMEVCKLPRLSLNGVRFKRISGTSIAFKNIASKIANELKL", "test": "Inhibition of recombinant human N-terminal His6-tagged MARK3 (2 to 729 residues) expressed in baculovirus infected Sf21 cells assessed as remaining activity at 1 uM using CHKtide as substrate incubated for 30 mins in presence of [gamma-33P]ATP by filter binding method relative to control", "method_in_brief": "(§1)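 Screened at the International Centre for Protein Kinase Profiling against a 140-kinase panel, with inhibitor at 0.1 or 1 μM; activity expressed as percentage of DMSO control reactions, mean of triplicate reactions.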"}, "U2OS": {"test_system": "U2OS", "test": "Antiproliferative activity against human U2OS cells assessed as reduction in cell viability at 10 uM after 5 days by CellTiter 96 non-radioactive cell proliferation assay", "type": "functional, cell-based", "conditions": "time 5.0 day", "method_in_brief": "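Colorimetric CellTiter 96 AQueous proliferation assay in 96-well format; 2000 cells/well seeded for U2OS, 3000 cells/well for MEFs; grown 5 days with or without 10 μM inhibitor; run in triplicate. Inhibitors dissolved in DMSO, final DMSO in medium ≤1%. MEFs cultured in DMEM/10% FBS, glutamine, non-essential amino acids, sodium pyruvate.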"}, "[3]": {"molecular_target": "Mitogen-activated protein kinase 13 (Homo sapiens) (UniProt O15264)", "sequence (O15264 whole entry, the tested form may be a part)": "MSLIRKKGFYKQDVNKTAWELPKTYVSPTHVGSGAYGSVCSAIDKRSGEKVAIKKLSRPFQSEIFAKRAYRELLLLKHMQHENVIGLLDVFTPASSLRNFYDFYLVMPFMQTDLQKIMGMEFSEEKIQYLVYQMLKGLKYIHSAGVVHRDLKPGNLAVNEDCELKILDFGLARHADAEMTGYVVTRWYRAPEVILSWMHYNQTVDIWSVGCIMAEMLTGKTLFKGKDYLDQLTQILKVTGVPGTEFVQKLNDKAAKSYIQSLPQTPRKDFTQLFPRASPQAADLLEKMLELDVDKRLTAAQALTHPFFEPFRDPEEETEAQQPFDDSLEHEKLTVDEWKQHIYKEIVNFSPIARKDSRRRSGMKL", "test": "Inhibition of recombinant human GST-tagged P38delta (1 to 365 residues) expressed in Escherichia coli assessed as remaining activity at 1 uM using MBP as substrate incubated for 30 mins in presence of [gamma-33P]ATP by filter binding method relative to control", "method_in_brief": "as §1"}, "[4]": {"molecular_target": "Protein kinase C alpha type (Homo sapiens) (UniProt P17252)", "test": "Inhibition of recombinant human N-terminal His6-tagged PKCalpha (1 to 672 residues) expressed in baculovirus infected Sf21 cells assessed as remaining activity at 1 uM using Histone H1 as substrate incubated for 30 mins in presence of [gamma-33P]ATP by filter binding method relative to control", "method_in_brief": "as §1"}, "MEF [5]": {"test_system": "MEF", "test": "Inhibition of cell migration in NUAK1+/+ MEF cells at 10 uM pre incubated for 1 hr followed by overnight incubation and measured after 15 to 20 hrs by microscopic based wound healing assay", "type": "functional", "conditions": "Mus musculus", "method_in_brief": "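Wound healing: equal MEF numbers loaded into both chambers of inserts with a 500 μm gap, inhibitor (10 μM) added 1 h before; after overnight at 37 °C, 5% CO2 insert removed and gap closure filmed by time-lapse microscopy every 2 min over 15–20 h; triplicate.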"}, "[6]": {"molecular_target": "Serine/threonine-protein kinase BRSK2 (Homo sapiens) (UniProt Q8IWQ3)", "sequence (Q8IWQ3 whole entry, the tested form may be a part)": "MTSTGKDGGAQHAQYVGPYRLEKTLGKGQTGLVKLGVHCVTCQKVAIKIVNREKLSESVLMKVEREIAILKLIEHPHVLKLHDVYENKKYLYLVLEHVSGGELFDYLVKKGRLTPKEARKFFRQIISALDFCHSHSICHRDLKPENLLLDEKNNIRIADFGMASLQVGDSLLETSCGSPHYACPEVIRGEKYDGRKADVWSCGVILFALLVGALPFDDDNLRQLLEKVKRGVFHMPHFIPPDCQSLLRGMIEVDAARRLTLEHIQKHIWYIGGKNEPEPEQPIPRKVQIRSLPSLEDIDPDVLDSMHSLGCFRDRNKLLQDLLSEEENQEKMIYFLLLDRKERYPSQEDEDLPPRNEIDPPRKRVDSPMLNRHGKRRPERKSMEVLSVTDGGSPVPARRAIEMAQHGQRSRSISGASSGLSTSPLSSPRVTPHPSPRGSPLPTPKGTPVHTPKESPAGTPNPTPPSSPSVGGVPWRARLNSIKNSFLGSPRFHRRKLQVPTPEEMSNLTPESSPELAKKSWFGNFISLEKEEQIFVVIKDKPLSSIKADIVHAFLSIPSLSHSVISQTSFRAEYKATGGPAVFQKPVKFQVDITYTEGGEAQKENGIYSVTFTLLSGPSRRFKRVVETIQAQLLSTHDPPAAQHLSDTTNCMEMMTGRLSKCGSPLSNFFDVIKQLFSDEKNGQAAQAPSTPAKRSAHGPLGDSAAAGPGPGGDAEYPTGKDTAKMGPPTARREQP", "test": "Inhibition of recombinant human N-terminal His6-tagged BRSK2 (2 to 674 residues) expressed in baculovirus infected Sf21 cells assessed as remaining activity at 1 uM using KKLNRTLSFAEPG as substrate incubated for 30 mins in presence of [gamma-33P]ATP by filter binding method relative to control", "method_in_brief": "as §1"}, "[7]": {"molecular_target": "Serine/threonine-protein kinase Chk1 (Homo sapiens) (UniProt O14757)", "sequence (O14757 whole entry, the tested form may be a part)": "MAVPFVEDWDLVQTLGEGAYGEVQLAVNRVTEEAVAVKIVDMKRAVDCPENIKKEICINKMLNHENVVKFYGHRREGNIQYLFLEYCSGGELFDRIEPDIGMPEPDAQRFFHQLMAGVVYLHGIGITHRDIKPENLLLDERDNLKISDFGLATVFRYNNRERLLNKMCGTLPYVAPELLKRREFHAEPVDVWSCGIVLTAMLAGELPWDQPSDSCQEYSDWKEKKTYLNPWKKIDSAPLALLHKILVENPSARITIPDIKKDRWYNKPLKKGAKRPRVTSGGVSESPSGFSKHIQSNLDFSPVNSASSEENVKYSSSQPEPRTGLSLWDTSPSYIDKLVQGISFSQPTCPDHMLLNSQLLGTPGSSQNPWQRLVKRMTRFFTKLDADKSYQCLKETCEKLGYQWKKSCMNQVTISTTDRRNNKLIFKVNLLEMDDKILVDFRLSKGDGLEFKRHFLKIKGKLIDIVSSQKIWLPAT", "test": "(§2) Inhibition of recombinant human N-terminal GST-tagged CHK1 (1 to 476 residues) expressed in baculovirus infected Sf21 cells assessed as remaining activity at 1 uM using CHKtide as substrate incubated for 30 mins in presence of [gamma-33P]ATP by filter binding method relative to control", "method_in_brief": "as §1"}, "[8]": {"molecular_target": "Serine/threonine-protein kinase TBK1 (Homo sapiens) (UniProt Q9UHD2)", "sequence (Q9UHD2 whole entry)": "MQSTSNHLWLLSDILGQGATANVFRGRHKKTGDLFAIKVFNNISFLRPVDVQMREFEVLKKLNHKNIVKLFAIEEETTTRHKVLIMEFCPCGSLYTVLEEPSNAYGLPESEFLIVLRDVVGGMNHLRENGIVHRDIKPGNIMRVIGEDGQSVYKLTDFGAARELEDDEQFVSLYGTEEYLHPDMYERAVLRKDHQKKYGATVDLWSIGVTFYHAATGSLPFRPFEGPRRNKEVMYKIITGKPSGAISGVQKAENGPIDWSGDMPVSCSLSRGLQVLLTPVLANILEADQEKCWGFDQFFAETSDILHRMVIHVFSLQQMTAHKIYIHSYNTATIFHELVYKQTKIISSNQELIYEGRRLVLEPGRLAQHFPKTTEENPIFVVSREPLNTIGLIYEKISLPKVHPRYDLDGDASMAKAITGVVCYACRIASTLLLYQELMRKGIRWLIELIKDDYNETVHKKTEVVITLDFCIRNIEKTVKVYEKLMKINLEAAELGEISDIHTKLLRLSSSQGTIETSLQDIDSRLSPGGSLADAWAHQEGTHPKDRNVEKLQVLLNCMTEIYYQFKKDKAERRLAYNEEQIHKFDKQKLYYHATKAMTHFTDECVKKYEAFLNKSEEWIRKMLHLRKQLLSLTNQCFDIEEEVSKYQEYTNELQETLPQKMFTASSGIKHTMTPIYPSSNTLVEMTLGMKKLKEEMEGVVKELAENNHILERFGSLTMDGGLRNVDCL", "test": "as §2, with “TBK1” for “CHK1”, “729” for “476”, “KKKKERLLDDRHDSGLDSMKDEE” for “CHKtide”", "method_in_brief": "as §1"}, "[9]": {"molecular_target": "Mitogen-activated protein kinase kinase kinase kinase 2 (Homo sapiens) (UniProt Q12851)", "sequence (Q12851 whole entry, the tested form may be a part)": "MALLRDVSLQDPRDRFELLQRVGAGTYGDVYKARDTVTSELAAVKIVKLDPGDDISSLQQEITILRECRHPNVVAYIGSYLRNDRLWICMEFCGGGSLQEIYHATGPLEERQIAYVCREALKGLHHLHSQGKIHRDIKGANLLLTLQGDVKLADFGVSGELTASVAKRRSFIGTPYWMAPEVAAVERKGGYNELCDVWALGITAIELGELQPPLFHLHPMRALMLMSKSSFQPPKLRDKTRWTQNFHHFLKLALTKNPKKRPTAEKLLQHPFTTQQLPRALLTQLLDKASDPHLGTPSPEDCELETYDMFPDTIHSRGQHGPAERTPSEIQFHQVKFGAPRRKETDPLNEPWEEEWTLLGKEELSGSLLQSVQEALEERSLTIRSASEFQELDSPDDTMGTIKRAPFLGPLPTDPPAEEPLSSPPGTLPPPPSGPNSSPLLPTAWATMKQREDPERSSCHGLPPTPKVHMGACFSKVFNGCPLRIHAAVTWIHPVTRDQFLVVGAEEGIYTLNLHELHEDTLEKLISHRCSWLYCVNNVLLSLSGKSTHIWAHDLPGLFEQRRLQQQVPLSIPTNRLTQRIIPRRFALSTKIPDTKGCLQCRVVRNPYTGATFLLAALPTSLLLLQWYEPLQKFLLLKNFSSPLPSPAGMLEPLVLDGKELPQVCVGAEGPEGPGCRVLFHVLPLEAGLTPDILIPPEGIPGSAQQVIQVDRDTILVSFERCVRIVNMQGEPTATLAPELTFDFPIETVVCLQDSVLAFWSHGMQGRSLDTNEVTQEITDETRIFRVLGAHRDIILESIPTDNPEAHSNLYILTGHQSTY", "test": "Inhibition of recombinant human N-terminal His6-tagged GCK (2 to 812 residues) expressed in baculovirus infected Sf21 cells assessed as remaining activity at 1 uM using MBP as substrate incubated for 30 mins in presence of [gamma-33P]ATP by filter binding method relative to control", "method_in_brief": "as §1"}, "[10]": {"molecular_target": "T1, NUAK family SNF1-like kinase 1 (Homo sapiens) (UniProt O60285)", "T1 sequence (whole entry)": "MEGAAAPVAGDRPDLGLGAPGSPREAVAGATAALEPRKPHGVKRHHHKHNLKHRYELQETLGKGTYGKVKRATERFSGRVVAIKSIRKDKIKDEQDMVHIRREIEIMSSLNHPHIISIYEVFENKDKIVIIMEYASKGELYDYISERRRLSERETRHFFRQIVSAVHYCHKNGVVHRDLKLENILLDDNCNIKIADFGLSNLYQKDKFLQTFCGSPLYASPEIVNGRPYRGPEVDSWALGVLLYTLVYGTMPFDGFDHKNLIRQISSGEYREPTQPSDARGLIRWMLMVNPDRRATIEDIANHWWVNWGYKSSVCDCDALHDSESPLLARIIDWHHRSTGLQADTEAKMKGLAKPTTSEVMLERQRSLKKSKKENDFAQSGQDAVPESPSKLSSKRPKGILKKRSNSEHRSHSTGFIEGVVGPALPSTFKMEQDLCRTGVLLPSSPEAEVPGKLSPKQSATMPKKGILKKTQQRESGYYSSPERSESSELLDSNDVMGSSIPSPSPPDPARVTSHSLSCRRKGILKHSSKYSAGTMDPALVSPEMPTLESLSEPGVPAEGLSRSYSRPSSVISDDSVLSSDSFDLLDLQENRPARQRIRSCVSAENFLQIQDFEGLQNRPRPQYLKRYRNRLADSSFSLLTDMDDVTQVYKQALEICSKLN", "test": "Inhibition of NUAK1 (unknown origin) expressed in HEK293 cells assessed as reduction in MYPT1 phosphorylation at Ser445 residue at 30 uM incubated for 16 hrs by immunoblot analysis", "type": "cell-based", "method_in_brief": "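HEK-293 Flp/In T-Rex cells stably expressing HA–NUAK1 or HA–NUAK1[A195T] (doxycycline 0.1 μg/ml, 16–24 h to induce) treated with inhibitor 16 h, then detached in EDTA-PBS dissociation buffer containing the same inhibitor concentration, tapped and spun 70 g 3 min; lysed, endogenous MYPT1 immunoprecipitated from 0.5 mg lysate and immunoblotted for p-Ser445 and total MYPT1; three separate experiments.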"}, "[11]": {"molecular_target": "Serine/threonine-protein kinase D1 (Homo sapiens) (UniProt Q15139)", "sequence (Q15139 whole entry, the tested form may be a part)": "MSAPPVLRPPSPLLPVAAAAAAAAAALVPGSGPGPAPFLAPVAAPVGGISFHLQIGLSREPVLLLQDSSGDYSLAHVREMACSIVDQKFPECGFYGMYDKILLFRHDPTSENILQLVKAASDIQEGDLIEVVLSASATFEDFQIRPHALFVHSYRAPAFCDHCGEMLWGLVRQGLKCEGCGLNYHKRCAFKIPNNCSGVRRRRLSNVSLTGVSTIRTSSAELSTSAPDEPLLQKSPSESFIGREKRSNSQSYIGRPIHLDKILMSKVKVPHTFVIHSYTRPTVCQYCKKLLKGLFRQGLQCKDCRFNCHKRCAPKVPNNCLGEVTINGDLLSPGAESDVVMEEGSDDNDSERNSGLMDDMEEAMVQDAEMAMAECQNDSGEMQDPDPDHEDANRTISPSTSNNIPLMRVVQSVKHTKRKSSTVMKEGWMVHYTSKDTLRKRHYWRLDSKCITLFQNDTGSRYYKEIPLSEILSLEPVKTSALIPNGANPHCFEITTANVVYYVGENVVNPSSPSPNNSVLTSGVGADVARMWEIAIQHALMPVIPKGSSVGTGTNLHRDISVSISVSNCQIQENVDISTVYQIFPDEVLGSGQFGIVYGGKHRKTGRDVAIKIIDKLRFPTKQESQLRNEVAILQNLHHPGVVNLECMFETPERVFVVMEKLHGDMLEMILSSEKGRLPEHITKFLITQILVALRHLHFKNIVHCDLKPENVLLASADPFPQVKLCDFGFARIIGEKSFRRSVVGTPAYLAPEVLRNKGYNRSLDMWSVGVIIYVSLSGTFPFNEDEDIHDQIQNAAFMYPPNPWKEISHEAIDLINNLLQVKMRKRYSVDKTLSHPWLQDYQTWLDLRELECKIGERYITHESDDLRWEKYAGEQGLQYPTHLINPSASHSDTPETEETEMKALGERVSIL", "test": "Inhibition of recombinant human N-terminal His6-tagged PKD1 (2 to 912 residues) expressed in baculovirus infected Sf21 cells assessed as remaining activity at 1 uM using KKLNRTLSVA as substrate incubated for 30 mins in presence of [gamma-33P]ATP by filter binding method relative to control", "method_in_brief": "as §1"}, "[12]": {"molecular_target": "cAMP-dependent protein kinase catalytic subunit alpha (Homo sapiens) (UniProt P17612)", "test": "Inhibition of recombinant human N-terminal GST-tagged PKAalpha (2 to 351 residues) expressed in Escherichia coli assessed as remaining activity at 1 uM using Kemptide as substrate incubated for 30 mins in presence of [gamma-33P]ATP by filter binding method relative to control", "method_in_brief": "as §1"}},
  "note": "Calls of active or inactive are those of the source. The rule behind the calls is not given here.",
  "data": [
    {"smiles": "CCC(=O)Nc1cccc(Oc2nc(Nc3ccc(N4CCN(C)CC4)cc3OC)ncc2Cl)c1", "values": [
      {"measurement": "inhibition", "setting": "MEF [1]", "value": "Active"},
      {"measurement": "Activity", "setting": "[2]", "value": 51, "unit": "%"},
      {"measurement": "inhibition", "setting": "U2OS", "value": "Active"},
      {"measurement": "Activity", "setting": "[3]", "value": 63, "unit": "%"},
      {"measurement": "Activity", "setting": "[4]", "value": 77, "unit": "%"},
      {"measurement": "inhibition", "setting": "MEF [5]", "value": "Active"},
      {"measurement": "Activity", "setting": "[6]", "value": 75, "unit": "%"},
      {"measurement": "Activity", "setting": "[7]", "value": 58, "unit": "%"},
      {"measurement": "Activity", "setting": "[8]", "value": 84, "unit": "%"},
      {"measurement": "Activity", "setting": "[9]", "value": 96, "unit": "%"},
      {"measurement": "inhibition", "setting": "[10]", "value": "Active"},
      {"measurement": "Activity", "setting": "[11]", "value": 57, "unit": "%"},
      {"measurement": "Activity", "setting": "[12]", "value": 84, "unit": "%"}
    ]}
  ]
}
